# hIAP activ: increases human intestinal alkaline phosphatase activity; P09923; purified human IAP, CDP-Star luminescence, 30 min; hits give high values; 1 = vehicle-only enzyme, 0 = enzyme-free background; activation factor at 10 µM; 330,000 compounds, 0.16% hits; AID 2524;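 active = activation factor of the enzyme at least 2-fold when tested at 20 µM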
# Target sequence (P09923 whole entry, looked up): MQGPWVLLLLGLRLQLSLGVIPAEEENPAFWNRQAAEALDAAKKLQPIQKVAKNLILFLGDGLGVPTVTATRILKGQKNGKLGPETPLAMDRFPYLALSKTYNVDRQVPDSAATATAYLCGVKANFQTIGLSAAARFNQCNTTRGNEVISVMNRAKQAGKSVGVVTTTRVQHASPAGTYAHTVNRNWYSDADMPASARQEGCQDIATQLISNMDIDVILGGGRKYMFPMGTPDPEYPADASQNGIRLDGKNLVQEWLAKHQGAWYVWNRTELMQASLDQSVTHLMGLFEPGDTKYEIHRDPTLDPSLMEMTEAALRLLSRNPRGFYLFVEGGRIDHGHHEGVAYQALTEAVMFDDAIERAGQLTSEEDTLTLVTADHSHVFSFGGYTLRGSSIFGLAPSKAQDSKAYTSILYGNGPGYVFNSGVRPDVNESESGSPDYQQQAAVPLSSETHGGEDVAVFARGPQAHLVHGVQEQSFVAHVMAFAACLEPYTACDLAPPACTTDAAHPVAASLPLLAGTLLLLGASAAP
# hIAP block: blocks human intestinal alkaline phosphatase. inhibition, % at 10 µM. AID 2544. purified IAP, CDP-Star luminescence, 30 min. 330,000 compounds, 0.12% hits. P09923;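 active = inhibition reaching a set limit with compound at 10 µM in the primary screen, cut at about 35% in these data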;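 also: plate controls were DMSO wells with enzyme for no effect and no-enzyme buffer wells for full effect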
# mIAP inh: mouse IAP inhibition; purified mouse IAP, CDP-Star luminescence, 30 min; inhibition, % at 10 µM; 330,000 compounds, 0.2% hits;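 active = inhibition of at least 40% at 10 µM in the primary screen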;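 also: plate controls were DMSO with enzyme for no effect and no enzyme wells for full effect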
# mIAP act: mouse IAP activation. muIAP, CDP-Star luminescence, 30 min; hits give high values; 1 = vehicle-only enzyme signal, 0 = enzyme-free wells. 330,000 compounds, 0.24% hits. activation factor at 10 µM;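 active = activation factor of at least 2 at 20 µM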
#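 Assay system: mouse IAP enzyme; reagent: chemiluminescent substrate CDP-Star; dosing: test compounds delivered from DMSO solution; schedule: 30 min at room temperature; measured by: luminescence from enzymatic CDP-Star hydrolysis; controls: DMSO-only wells and no-enzyme negative control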
# bIAP inhibitor: blocks bovine intestinal alkaline phosphatase activity. purified bovine IAP, CDP-star luminescence, 30 min. inhibition, % at 20 µM. 190,000 tested, under 10 active. AID 1019;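 active = over 50% inhibition of intestinal alkaline phosphatase at 20 µM in the single-dose screen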
#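 test system = bovine IAP enzyme | medium = DEA buffer 100 mM, pH 9.8, with MgCl2 1.0 mM, ZnCl2 0.02 mM | detection = luminescence | dosing = single compound dose of 20 µM, 2% DMSO final | incubation = 30 min reaction at room temperature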
# bIAP activator: intestinal alkaline phosphatase (bovine) activation; AID 1016; purified bovine IAP, CDP-star luminescence, 30 min; hits give high values; fold of DMSO-control signal, blank-subtracted; 200,000 compounds, 0.17% hits; activation factor at 20 µM;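 active = activation factor of 2 or more at 20 µM, a signal rise over negative controls twice the positive control's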
# An asterisk follows results filed as active; . = no result given. Shown are actives, neighbours in structure and some others; about 0.72% of the full set was active somewhere.
SMILES,hIAP activ,hIAP block,mIAP inh,mIAP act,bIAP inhibitor,bIAP activator
COc1ccccc1CC(Cc1nc2ccccc2[nH]1)c1nc2ccccc2[nH]1 (stereo not drawn),1.63,-62.9,-48.6,1.49,-259.2,3.6*
S=C(NCCCc1ccccc1)Nc1ccc(Cl)cc1,0.948,5.2,-165.1,2.65*,11.2,0.9
CN(Cc1c(F)cccc1Cl)C(=O)CNC(=O)c1cccs1,1.04,-4.4,-11.9,1.12,.,.
COc1cc2c(cc1OC)C(COc1ccc(C(C)C)cc1)NCC2 (stereo not drawn),1.45,-45.1,-10.1,1.1,.,.
Cc1ccc(C2=NN(C3=NN=C(N)Cc4ncnn43)C(O)(C(F)(F)F)C2)cc1 (stereo not drawn),0.836,16.4,16.8,0.832,-46.6,1.5
CCC(C)NC(=S)N1CCN(C)CC1 (stereo not drawn),1.06,-5.6,-1.7,1.02,14.6,0.9
Cc1nn(C)c(C)c1CNC(=O)Nc1cccc(Cl)c1,1.11,-10.9,-23.4,1.23,-4.1,1
COc1ccc(S(=O)(=O)N(C)C[C@H]2Oc3ccc(NC(=O)Nc4ccc5c(c4)OCO5)cc3C(=O)N([C@H](C)CO)C[C@@H]2C)cc1,1.04,-3.8,-129.0,2.29*,.,.
CCCCNC(=O)CSc1nc2cc3c(cc2c(=O)n1CCC(=O)NCCc1ccc(OC)c(OC)c1)OCO3,1.34,-34.4,-54.5,1.54,-101.0,2*
O=C(Nc1ccccc1)Nc1nc(-c2ccc(F)cc2)cs1,0.954,4.6,-153.0,2.53*,18.8,0.8
Cn1c(CNC(=O)CNC(=O)c2ccccc2F)cc(=O)n(C)c1=O,0.919,8.1,3.3,0.967,.,.
Cc1ccc(NC(=O)C2CCN(S(=O)(=O)c3ccc4c(c3)NC(=O)C(C)S4)CC2)cc1Cl (stereo not drawn),1.53,-52.9,-137.2,2.37*,.,.
O=C1NC(Cc2ccccc2)c2nc3cc(F)ccc3c(=O)n2-c2ccccc21 (stereo not drawn),0.929,7.1,-1.0,1.01,.,.
CC(C)c1ccc(NC(=O)C(c2ccc3c(c2)OCO3)N2CCN(C(=O)c3ccco3)CC2)cc1 (stereo not drawn),1.08,-7.7,-107.1,2.07*,-55.6,1.6
Fc1ccc(-c2csc(NC(=S)Nc3ccccc3)n2)cc1,0.9,10.0,13.7,0.863,.,.
C[C@H](CO)N1C[C@H](C)[C@H](CN(C)S(=O)(=O)c2cn(C)cn2)Oc2ccc(NC(=O)Nc3ccc(C(F)(F)F)cc3)cc2CC1=O,1.08,-8.3,-168.9,2.69*,.,.
O=C(Nc1ccncc1)Nc1cccc(Cl)c1Cl,1.25,-25.3,-73.3,1.73,.,.
COc1ccc(NC(=O)c2cc(-c3cc(Cl)ccc3O)n[nH]2)c(OC)c1,1.36,-36.4,1.9,0.981,.,.
COc1ccc(-n2c(C)cc(/C=C3\SC(=S)NC3=O)c2C)cc1,1.1,-9.6,27.3,0.727,45.1,0.5
CCc1ccccc1N(C)S(=O)(=O)c1cc(-c2cc(C)no2)ccc1OC,1.21,-21.4,9.2,0.908,.,.
COc1ccc(CNC(=O)CN2C(=O)c3ccc([N+](=O)[O-])cc3C2=O)cc1,0.911,8.9,5.7,0.943,.,.
C[C@H](CO)N1C[C@H](C)[C@@H](CN(C)S(=O)(=O)c2cccs2)Oc2ccc(NC(=O)Nc3ccc4c(c3)OCO4)cc2C1=O,0.984,1.6,-116.4,2.16*,.,.
Cc1nonc1OCCNc1ccc([N+](=O)[O-])cc1,1.02,-1.6,10.7,0.893,-121.4,2.2*
O=C(CNC(=S)N(CCCN1CCOCC1)Cc1cccs1)NC1CC1,1.2,-20.0,17.2,0.828,4.8,1
CN(C)CCCNC(=O)C(=O)NCC1CCCO1 (stereo not drawn),0.991,0.9,-8.8,1.09,2.5,1
O=C1c2c(O)cc(O)cc2O[C@@]12c1c(cc(O)c3c1O[C@H](c1ccc(O)cc1)[C@@H](O)C3)O[C@@H]2c1ccc(O)cc1,0.926,7.4,41.2*,0.588,1.2,1
